Converted amounts (≈) assume the structure as drawn.
Assays:
Staphylococcus aureus [1] = assay: Antibacterial activity against methicillin-resistant Staphylococcus aureus; type: functional
Summary of the method: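 Broth microdilution by two-fold serial dilution in 96-well plates following NCCLS. MRSA strain N315. Inoculum adjusted with sterile saline to 1 × 10⁵ CFU. Compounds were made up as DMSO stocks, then diluted in Mueller-Hinton broth. A DMSO plus inoculum well, without drug, was the growth control. Growth was read visually and spectrophotometrically, in triplicate. MIC is the lowest concentration giving complete inhibition of growth.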

Klebsiella pneumoniae = assay: Antibacterial activity against Klebsiella pneumoniae; type: functional
Candida [2] = assay: Antifungal activity against Candida mycoderma after 24 hrs by two-fold serial dilution method; type: functional
Summary of the method: (§1)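 Spore suspension in sterile distilled water from one-day-old cultures on Sabouraud agar, final 1–5 × 10³ spore mL⁻¹. Compound stocks diluted in sterile RPMI 1640 as two-fold serial dilutions in microdilution plates. MIC is the lowest concentration completely inhibiting growth. Growth monitored visually and spectrophotometrically, in triplicate.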

Candida albicans [3] = assay: Antifungal activity against Candida albicans ATCC 76615 after 24 hrs by two-fold serial dilution method; type: functional; settings: ATCC 76615, 24 h; summary of the method: as §1
Salmonella typhi = assay: Antibacterial activity against Bacillus typhi after 24 hrs by two-fold serial dilution method; type: functional, Salmonella enterica subsp. enterica serovar Typhi; settings: Salmonella enterica
Summary of the method: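 Two-fold serial dilution in 96-well plates following NCCLS; compounds dissolved in DMSO as stocks, then diluted in Mueller-Hinton broth; bacterial suspension adjusted with sterile saline to 1 × 10⁵ CFU; MIC taken as lowest concentration completely inhibiting growth, monitored visually and spectrophotometrically; DMSO-plus-inoculum well as solvent control; triplicate.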

Pseudomonas aeruginosa [4] = assay: Antibacterial activity against Pseudomonas aeruginosa ATCC 27853 after 24 hrs by two-fold serial dilution method; type: functional; settings: ATCC 27853, 24 h
Summary of the method: (§2)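 MIC taken as the lowest concentration giving complete growth inhibition, by standard two-fold serial dilution in 96-well plates following NCCLS. Stocks in DMSO, diluted in Mueller–Hinton broth. Inoculum adjusted with sterile saline to 1 × 10⁵ CFU. DMSO with inoculum and no drug served as solvent control. Growth read visually and spectrophotometrically, in triplicate.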

Escherichia coli [5] = assay: Antibacterial activity against Escherichia coli JM109 after 24 hrs by two-fold serial dilution method; type: functional; settings: JM109, 24 h
Bacillus [6] = assay: Antibacterial activity against Bacillus proteus ATCC 13315 after 24 hrs by two-fold serial dilution method; type: functional; settings: ATCC 13315, 24 h; summary of the method: as §2
Micrococcus luteus [7] = assay: Antibacterial activity against Micrococcus luteus ATCC 4698 after 24 hrs by two-fold serial dilution method; type: functional; settings: ATCC 4698, 24 h; summary of the method: as §2
Bacillus subtilis [8] = assay: Antibacterial activity against Bacillus subtilis ATCC 21216 after 24 hrs by two-fold serial dilution method; type: functional; settings: ATCC 21216, 24 h; summary of the method: as §2
Staphylococcus aureus [9] = assay: Antibacterial activity against methicillin-resistant Staphylococcus aureus N315 after 24 hrs by two-fold serial dilution method; type: functional; settings: N315, 24 h
Staphylococcus aureus [10] = assay: Antibacterial activity against Staphylococcus aureus ATCC 6538 after 24 hrs by two-fold serial dilution method; type: functional; settings: ATCC 6538, 24 h
Aspergillus flavus [11] = assay: Antifungal activity against Aspergillus flavus after 24 hrs by two-fold serial dilution method; type: functional; summary of the method: as §1
Cyberlindnera jadinii [12] = assay: Antifungal activity against Candida utilis after 24 hrs by two-fold serial dilution method; type: functional; settings: Williopsis jadinii; summary of the method: as §1
Saccharomyces cerevisiae [13] = assay: Antifungal activity against Saccharomyces cerevisiae after 24 hrs by two-fold serial dilution method; type: functional; summary of the method: as §1
Aspergillus flavus [14] = assay: Potentiation of fluconazole-induced antifungal activity against Aspergillus flavus at 2 times MIC after 24 hrs by two-fold serial dilution method; type: functional
Saccharomyces cerevisiae [15] = assay: Potentiation of fluconazole-induced antifungal activity against Saccharomyces cerevisiae at 2 times MIC after 24 hrs by two-fold serial dilution method; type: functional
Cyberlindnera jadinii [16] = assay: Potentiation of fluconazole-induced antifungal activity against Candida utilis at 4 times MIC after 24 hrs by two-fold serial dilution method; type: functional
Candida [17] = assay: Potentiation of fluconazole-induced antifungal activity against Candida mycoderma at 2 times MIC after 24 hrs by two-fold serial dilution method; type: functional
Candida albicans [18] = assay: Potentiation of fluconazole-induced antifungal activity against Candida albicans ATCC 76615 at MIC after 24 hrs by two-fold serial dilution method; type: functional
Pseudomonas aeruginosa [19] = assay: Potentiation of norfloxacin-induced antibacterial activity against Pseudomonas aeruginosa ATCC 27853 at 2 times MIC after 24 hrs by two-fold serial dilution method; type: functional
Escherichia coli [20] = assay: Potentiation of norfloxacin-induced antibacterial activity against Escherichia coli JM109 at 4 times MIC after 24 hrs by two-fold serial dilution method; type: functional
Bacillus [21] = assay: Potentiation of norfloxacin-induced antibacterial activity against Bacillus proteus ATCC 13315 at 2 times MIC after 24 hrs by two-fold serial dilution method; type: functional
Micrococcus luteus [22] = assay: Potentiation of norfloxacin-induced antibacterial activity against Micrococcus luteus ATCC 4698 at MIC after 24 hrs by two-fold serial dilution method; type: functional
Bacillus subtilis [23] = assay: Potentiation of norfloxacin-induced antibacterial activity against Bacillus subtilis ATCC 21216 at MIC after 24 hrs by two-fold serial dilution method; type: functional
Staphylococcus aureus [24] = assay: Potentiation of norfloxacin-induced antibacterial activity against Staphylococcus aureus ATCC 6538 at MIC after 24 hrs by two-fold serial dilution method; type: functional
Pseudomonas aeruginosa [25] = assay: Potentiation of chloromycin-induced antibacterial activity against Pseudomonas aeruginosa ATCC 27853 at 4 times MIC after 24 hrs by two-fold serial dilution method; type: functional
Escherichia coli [26] = assay: Potentiation of chloromycin-induced antibacterial activity against Escherichia coli JM109 at 8 times MIC after 24 hrs by two-fold serial dilution method; type: functional
Bacillus [27] = assay: Potentiation of chloromycin-induced antibacterial activity against Bacillus proteus ATCC 13315 at 4 times MIC after 24 hrs by two-fold serial dilution method; type: functional
Micrococcus luteus [28] = assay: Potentiation of chloromycin-induced antibacterial activity against Micrococcus luteus ATCC 4698 at 2 times MIC after 24 hrs by two-fold serial dilution method; type: functional
Bacillus subtilis [29] = assay: Potentiation of chloromycin-induced antibacterial activity against Bacillus subtilis ATCC 21216 at 2 times MIC after 24 hrs by two-fold serial dilution method; type: functional

SMILES	MIC (Candida [2]) [µg/mL]	MIC (Candida albicans [3]) [µg/mL]	MIC (Salmonella typhi) [µg/mL]	MIC (Pseudomonas aeruginosa [4]) [µg/mL]	MIC (Escherichia coli [5]) [µg/mL]	MIC (Bacillus [6]) [µg/mL]	MIC (Micrococcus luteus [7]) [µg/mL]	MIC (Bacillus subtilis [8]) [µg/mL]	MIC (Staphylococcus aureus [9]) [µg/mL]	MIC (Staphylococcus aureus [10]) [µg/mL]	MIC (Aspergillus flavus [11]) [µg/mL]	MIC (Cyberlindnera jadinii [12]) [µg/mL]	MIC (Saccharomyces cerevisiae [13]) [µg/mL]	other results
CCCCCCCCCCn1c(CNNC(=O)c2sc(C(=O)NNCc3nc4ccccc4n3CCCCCCCCCC)c(C)c2C)nc2ccccc21														MIC (Staphylococcus aureus [1]): 2 µg/mL (≈ 2.6 µM)
CCCC[C@H](CC(=O)NO)C(=O)N[C@@H](c1nc2ccccc2[nH]1)C(C)C														MIC (Klebsiella pneumoniae): 0.5 µg/mL (≈ 1.39 µM)
Fc1ccccc1NCc1nc2ccccc2[nH]1	32 (≈ 133 µM)	32 (≈ 133 µM)	64 (≈ 265 µM)	128 (≈ 531 µM)	32 (≈ 133 µM)	64 (≈ 265 µM)	64 (≈ 265 µM)	32 (≈ 133 µM)	32 (≈ 133 µM)	16 (≈ 66.3 µM)	32 (≈ 133 µM)	64 (≈ 265 µM)	32 (≈ 133 µM)	
FC(F)(F)c1cccc(NCc2nc3ccccc3[nH]2)c1	16 (≈ 54.9 µM)	32 (≈ 110 µM)	32 (≈ 110 µM)	64 (≈ 220 µM)	32 (≈ 110 µM)	16 (≈ 54.9 µM)	32 (≈ 110 µM)	32 (≈ 110 µM)	16 (≈ 54.9 µM)	16 (≈ 54.9 µM)	16 (≈ 54.9 µM)	32 (≈ 110 µM)	32 (≈ 110 µM)	
Fc1ccc(NCc2nc3ccccc3[nH]2)cc1	32 (≈ 133 µM)	64 (≈ 265 µM)	128 (≈ 531 µM)	64 (≈ 265 µM)	64 (≈ 265 µM)	32 (≈ 133 µM)	64 (≈ 265 µM)	32 (≈ 133 µM)	64 (≈ 265 µM)	32 (≈ 133 µM)	32 (≈ 133 µM)	32 (≈ 133 µM)	64 (≈ 265 µM)	
Clc1ccc(NCc2nc3ccccc3[nH]2)cc1	64 (≈ 248 µM)	64 (≈ 248 µM)	128 (≈ 497 µM)	128 (≈ 497 µM)	32 (≈ 124 µM)	64 (≈ 248 µM)	32 (≈ 124 µM)	64 (≈ 248 µM)	32 (≈ 124 µM)	64 (≈ 248 µM)	64 (≈ 248 µM)	32 (≈ 124 µM)	64 (≈ 248 µM)	
Ic1ccc(NCc2nc3ccccc3[nH]2)cc1	128 (≈ 367 µM)	64 (≈ 183 µM)	64 (≈ 183 µM)	128 (≈ 367 µM)	64 (≈ 183 µM)	64 (≈ 183 µM)	128 (≈ 367 µM)	64 (≈ 183 µM)	128 (≈ 367 µM)	64 (≈ 183 µM)	128 (≈ 367 µM)	64 (≈ 183 µM)	64 (≈ 183 µM)	
Cc1ccc(NCc2nc3ccccc3[nH]2)cc1	256 (≈ 1080 µM)	32 (≈ 135 µM)	64 (≈ 270 µM)	64 (≈ 270 µM)	64 (≈ 270 µM)	16 (≈ 67.4 µM)	512 (≈ 2160 µM)	64 (≈ 270 µM)	128 (≈ 539 µM)	32 (≈ 135 µM)	128 (≈ 539 µM)	32 (≈ 135 µM)	64 (≈ 270 µM)	
Fc1ccc(NCc2nc3ccccc3[nH]2)c(F)c1	32 (≈ 123 µM)	64 (≈ 247 µM)	32 (≈ 123 µM)	64 (≈ 247 µM)	16 (≈ 61.7 µM)	16 (≈ 61.7 µM)	64 (≈ 247 µM)	32 (≈ 123 µM)	64 (≈ 247 µM)	16 (≈ 61.7 µM)	64 (≈ 247 µM)	32 (≈ 123 µM)	32 (≈ 123 µM)	
Clc1ccc(NCc2nc3ccccc3[nH]2)c(Cl)c1	32 (≈ 110 µM)	32 (≈ 110 µM)	128 (≈ 438 µM)	64 (≈ 219 µM)	32 (≈ 110 µM)	64 (≈ 219 µM)	64 (≈ 219 µM)	32 (≈ 110 µM)	64 (≈ 219 µM)	64 (≈ 219 µM)	64 (≈ 219 µM)	32 (≈ 110 µM)	64 (≈ 219 µM)	
CCCN(Cc1nc2ccccc2[nH]1)c1ccc(C)cc1	128 (≈ 458 µM)	128 (≈ 458 µM)	128 (≈ 458 µM)	256 (≈ 916 µM)	128 (≈ 458 µM)	128 (≈ 458 µM)	128 (≈ 458 µM)	64 (≈ 229 µM)	256 (≈ 916 µM)	128 (≈ 458 µM)	128 (≈ 458 µM)	64 (≈ 229 µM)	128 (≈ 458 µM)	
CCCCCCN(Cc1nc2ccccc2[nH]1)c1ccc(C)cc1	128 (≈ 398 µM)	64 (≈ 199 µM)	64 (≈ 199 µM)	64 (≈ 199 µM)	256 (≈ 796 µM)	256 (≈ 796 µM)	64 (≈ 199 µM)	128 (≈ 398 µM)	128 (≈ 398 µM)	128 (≈ 398 µM)	64 (≈ 199 µM)	128 (≈ 398 µM)	64 (≈ 199 µM)	
CCCCCCCCN(Cc1nc2ccccc2[nH]1)c1ccc(C)cc1	32 (≈ 91.6 µM)	16 (≈ 45.8 µM)	64 (≈ 183 µM)	16 (≈ 45.8 µM)	128 (≈ 366 µM)	64 (≈ 183 µM)	128 (≈ 366 µM)	16 (≈ 45.8 µM)	128 (≈ 366 µM)	32 (≈ 91.6 µM)	64 (≈ 183 µM)	32 (≈ 91.6 µM)	16 (≈ 45.8 µM)	
Cl.Cl.Fc1ccc(CN(Cc2nc3ccccc3[nH]2)c2cc(C(F)(F)F)cc(C(F)(F)F)c2)c(F)c1	16	8	16	16	32	16	8	8	16	8	8	16	8	fractional inhibitory concentration index (FICI) (Aspergillus flavus [14]): 0.375; fractional inhibitory concentration index (FICI) (Saccharomyces cerevisiae [15]): 0.375; fractional inhibitory concentration index (FICI) (Cyberlindnera jadinii [16]): 0.375; fractional inhibitory concentration index (FICI) (Candida [17]): 0.25; fractional inhibitory concentration index (FICI) (Candida albicans [18]): 0.375; fractional inhibitory concentration index (FICI) (Pseudomonas aeruginosa [19]): 0.25; fractional inhibitory concentration index (FICI) (Escherichia coli [20]): 0.375; fractional inhibitory concentration index (FICI) (Bacillus [21]): 0.25; fractional inhibitory concentration index (FICI) (Micrococcus luteus [22]): 0.25; fractional inhibitory concentration index (FICI) (Bacillus subtilis [23]): 0.25; fractional inhibitory concentration index (FICI) (Staphylococcus aureus [24]): 0.25; fractional inhibitory concentration index (FICI) (Pseudomonas aeruginosa [25]): 0.375; fractional inhibitory concentration index (FICI) (Escherichia coli [26]): 0.375; fractional inhibitory concentration index (FICI) (Bacillus [27]): 0.375; fractional inhibitory concentration index (FICI) (Micrococcus luteus [28]): 0.375; fractional inhibitory concentration index (FICI) (Bacillus subtilis [29]): 0.5
